Assay results: ChEMBL document CHEMBL3526048, “In vitro metabolism of rivoglitazone, a novel peroxisome proliferator-activated receptor γ agonist, in rat, monkey, and human liver microsomes and freshly isolated hepatocytes” (Drug Metab Dispos, 2011)

Tests used:
[1] = Drug metabolism in cynomolgus monkey liver microsomes assessed as formation of 3-(4-((6-methoxy-1-methyl-1H-benzo[d]imidazol-2-yl)methoxy)phenyl)-2-(methylthio)propanoic acid at 20 uM after 2 to 4 hrs by radio-HPLC/LC-MS/MS analysis in presence of NADPH-generating system/SAM and UDPGA/SAM; format: ADME, Macaca fascicularis
[2] = biological target: T1, UDP-glucuronosyltransferase 1A7 (Homo sapiens, UniProt Q9HAW7); assay: Activity of human UGT1A7 expressed in microsomes isolated from baculovirus infected insect cell assessed as enzyme-mediated (2S,3S,4S,5R,6R)-6-((1-carboxy-2-(4-((6-methoxy-1-methyl-1H-benzo[d]imidazol-2-yl)methoxy)phenyl)ethylthio)carbonylamino)-3,4,5-trihydroxytetrahydro-2H-pyran-2-carboxylic acid formation at 20 uM after 4 hrs by radio-HPLC/LC-MS/MS analysis in presence of UDPGA; format: ADME
T1 sequence (Q9HAW7 whole entry): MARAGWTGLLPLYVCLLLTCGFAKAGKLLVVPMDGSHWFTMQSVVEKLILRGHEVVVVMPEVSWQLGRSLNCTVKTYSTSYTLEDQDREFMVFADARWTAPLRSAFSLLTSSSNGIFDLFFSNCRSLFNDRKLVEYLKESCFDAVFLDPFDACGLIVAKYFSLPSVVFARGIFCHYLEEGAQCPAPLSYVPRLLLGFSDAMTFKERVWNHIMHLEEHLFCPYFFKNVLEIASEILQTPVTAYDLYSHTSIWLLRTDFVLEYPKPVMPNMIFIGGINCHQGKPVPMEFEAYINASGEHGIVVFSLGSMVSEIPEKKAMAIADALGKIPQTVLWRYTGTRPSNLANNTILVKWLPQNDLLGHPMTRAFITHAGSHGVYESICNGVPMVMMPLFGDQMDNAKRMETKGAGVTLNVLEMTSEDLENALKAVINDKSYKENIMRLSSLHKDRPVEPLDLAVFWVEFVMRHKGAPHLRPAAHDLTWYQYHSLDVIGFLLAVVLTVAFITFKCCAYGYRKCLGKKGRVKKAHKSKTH

[3] = Drug metabolism in human hepatocytes assessed as formation of 3-(4-((6-methoxy-1-methyl-1H-benzo[d]imidazol-2-yl)methoxy)phenyl)-2-(methylthio)propanoic acid at 30 uM after 3 hrs by radio-HPLC/LC-MS/MS analysis in presence of NADPH-generating system/SAM and UDPGA/SAM; format: ADME, cell-based, Hepatocyte
[4] = biological target: T2, UDP-glucuronosyltransferase 1A10 (Homo sapiens, UniProt Q9HAW8); assay: Activity of human UGT1A10 expressed in microsomes isolated from baculovirus infected insect cell assessed as enzyme-mediated (2S,3S,4S,5R,6R)-3,4,5-trihydroxy-6-(5-(4-((6-methoxy-1-methyl-1H-benzo[d]imidazol-2-yl)methoxy)benzyl)-2,4-dioxothiazolidin-3-yl)tetrahydro-2H-pyran-2-carboxylic acid formation at 20 uM after 4 hrs by radio-HPLC/LC-MS/MS analysis in presence of UDPGA; format: ADME
T2 sequence (Q9HAW8 whole entry): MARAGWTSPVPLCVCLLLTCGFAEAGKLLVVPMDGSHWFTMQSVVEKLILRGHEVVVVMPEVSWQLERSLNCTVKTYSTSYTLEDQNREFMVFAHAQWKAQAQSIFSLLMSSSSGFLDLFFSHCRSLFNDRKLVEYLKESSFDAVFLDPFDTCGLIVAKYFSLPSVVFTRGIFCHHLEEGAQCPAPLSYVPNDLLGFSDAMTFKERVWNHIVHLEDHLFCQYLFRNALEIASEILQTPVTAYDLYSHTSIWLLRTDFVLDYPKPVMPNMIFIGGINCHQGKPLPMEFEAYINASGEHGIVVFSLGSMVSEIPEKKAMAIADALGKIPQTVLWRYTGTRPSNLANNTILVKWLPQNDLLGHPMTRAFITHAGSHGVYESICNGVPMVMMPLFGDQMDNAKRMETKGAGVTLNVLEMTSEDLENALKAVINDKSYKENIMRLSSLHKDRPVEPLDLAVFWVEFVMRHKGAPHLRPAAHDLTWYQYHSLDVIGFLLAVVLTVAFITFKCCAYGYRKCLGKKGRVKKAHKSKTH
In short: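 Alamethicin (50 μg/mg protein, 15 min on ice) pretreated expressed human UGT microsomes (1 mg/ml protein) from baculovirus-infected insect cells. Incubation with [¹⁴C]rivoglitazone (20 μM) in 100 mM Tris-HCl (pH 7.5) with 10 mM MgCl₂, started by 5 mM UDPGA, 4 h at 37°C with shaking. UGT insect-cell control supersomes were run alongside. Acetonitrile stop, concentrated supernatant analysed by radio-HPLC, LC-MS and LC-MS/MS.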

[5] = biological target: T3, UDP-glucuronosyltransferase 2B7 (Homo sapiens, UniProt P16662); assay: Activity of human UGT2B7 expressed in microsomes isolated from baculovirus infected insect cell assessed as enzyme-mediated 3-(4-((6-methoxy-1-methyl-1H-benzo[d]imidazol-2-yl)methoxy)phenyl)-2-(methylthio)propanoic acid formation at 20 uM after 4 hrs by radio-HPLC/LC-MS/MS analysis in presence of NADPH-generating system/SAM and UDPGA/SAM in presence of UDPGA and UDPGA/SAM; format: ADME
T3 sequence (P16662 whole entry): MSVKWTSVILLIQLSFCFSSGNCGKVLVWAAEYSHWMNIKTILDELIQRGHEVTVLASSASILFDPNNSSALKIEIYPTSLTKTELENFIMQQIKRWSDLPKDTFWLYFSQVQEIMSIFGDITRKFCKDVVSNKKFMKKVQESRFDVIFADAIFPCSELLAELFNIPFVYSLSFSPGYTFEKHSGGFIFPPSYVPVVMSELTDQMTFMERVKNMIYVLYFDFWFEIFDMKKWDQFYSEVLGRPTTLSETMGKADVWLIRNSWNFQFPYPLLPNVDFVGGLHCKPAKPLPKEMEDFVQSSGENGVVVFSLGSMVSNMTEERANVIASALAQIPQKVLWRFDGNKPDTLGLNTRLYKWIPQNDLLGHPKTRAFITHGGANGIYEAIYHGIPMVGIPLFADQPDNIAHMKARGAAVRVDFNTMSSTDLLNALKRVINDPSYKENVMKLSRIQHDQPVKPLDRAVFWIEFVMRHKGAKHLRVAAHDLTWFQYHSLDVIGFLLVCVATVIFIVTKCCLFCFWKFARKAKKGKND

COc1ccc2nc(COc3ccc(C[14CH]4SC(=O)NC4=O)cc3)n(C)c2c1.Cl (racemic)
Drug metabolism [1]: metabolite_detected | Drug metabolism [2]: metabolite_not_detected | Drug metabolism [3]: metabolite_not_detected | Drug metabolism [4]: metabolite_not_detected | Drug metabolism [5]: metabolite_not_detected
